According to ChEMBL document CHEMBL4613294, “Inhibition of Nonessential Bacterial Targets: Discovery of a Novel Serine O-Acetyltransferase Inhibitor” (ACS Med Chem Lett, 2020):
Converted amounts (≈) assume the structure as drawn. The source made the active and inactive calls. No cut-off for these calls is given here.

What was measured:
Staphylococcus aureus = assay: Antibacterial activity against methicillin-resistant Staphylococcus aureus ATCC 33591 after 12 hrs by resazurin dye based assay; assay type: functional; settings: ATCC 33591, 12 h
[1] = test system: Salmonella enterica subsp. enterica serovar Typhimurium; assay: Inhibition of Salmonella typhimurium Serine acetyltransferase expressed in Escherichia coli Tuner(TM) BL21(DE3) cells at 100 uM using acetylCo-A and L-serine as substrate measured every 27 secs for 5 mins by DNTB reagent-based UV-Visible spectrophotometric method relative to control
Outline: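 Recombinant StSAT activity followed indirectly with Ellman's reagent: CoASH released from acetyl-CoA plus L-Ser gives TNB, read by absorbance at pH above 7 (ε 14 000 M–1 cm–1) in 96-well format. Compounds at 100 μM, kinetic reads at 27 s intervals, % inhibition taken at 180 s endpoint. Hits at ≥40% retested at 100 μM.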

[2] = Inhibition of Salmonella typhimurium Serine acetyltransferase expressed in Escherichia coli Tuner(TM) BL21(DE3) cells using acetylCo-A and L-serine as substrate measured every 27 secs for 5 mins by DNTB reagent-based UV-Visible spectrophotometric method; set-up: species or system Salmonella enterica subsp. enterica serovar Typhimurium
Escherichia coli [3] = assay: Antibacterial activity against Escherichia coli ATCC 25922 incubated in MHB medium for 16 to 24 hrs by CLSI-based broth microdilution assay; assay type: functional
Escherichia coli [4] = assay: Antibacterial activity against Escherichia coli ATCC 25922 incubated in LB 20% minimal medium lacking cysteine for 16 to 24 hrs by CLSI-based broth microdilution assay; assay type: functional
[5] = test system: Salmonella enterica subsp. enterica serovar Typhimurium; assay: Inhibition of Salmonella typhimurium Serine acetyltransferase expressed in Escherichia coli Tuner(TM) BL21(DE3) cells at 50 to 200 uM using acetylCo-A and L-serine as substrate measured every 27 secs for 5 mins by DNTB reagent-based UV-Visible spectrophotometric method
[6] = Solubility of compound at 200 uM; assay type: physicochemical

Row | Compound | MIC (Staphylococcus aureus) [µg/mL] | inhibition [1] [%] | IC50 [2] [µM] | MIC (Escherichia coli [3]) [µg/mL] | MIC (Escherichia coli [4]) [µg/mL] | inhibition [5] | solubility [6]
1 | CC1(C)CCC[C@]2(C)C1CC[C@]1(O)[C@H](O)C3=C(CO)C(=O)OC3=C[C@H]12 (some centres not stated) | 25 (≈ 71.7 µM) | – | – | – | – | – | –
2 | COc1cccc(NC(=O)c2cc(-c3ccc(OC)c(S(N)(=O)=O)c3)[nH]n2)c1 | – | 75 | 13.6 | > 128 | > 128 | – | –
3 | O=C(Nc1ncc([N+](=O)[O-])s1)c1csnn1 | – | 68 | 48.6 | > 128 | 64 (≈ 249 µM) | – | –
4 | COc1ccc(-c2cc(C(=O)NCc3ccccc3)n[nH]2)cc1S(N)(=O)=O | – | 79 | 52.8 | > 128 | > 128 | – | –
5 | CC1=C2[C@@H](OC1=O)C(=O)[C@@H]1[C@@](O)(CCC3C(C)(C)CCC[C@]31C)[C@H]2O (some centres not stated) | 12.5 (≈ 35.9 µM) | – | – | – | – | – | –
6 | C=CCSc1nc2c(c(=O)[nH]1)C(c1ccc(OCC(N)=O)cc1)CC(=O)N2 (configuration not stated) | – | 57 | 84.1 | > 128 | > 128 | – | –
7 | Cc1snnc1C(=O)Nc1ncc([N+](=O)[O-])s1 | – | 72 | 47.8 | > 128 | > 128 | – | –
8 | COc1cc(NC(=O)c2cc(-c3ccc(OC)c(S(N)(=O)=O)c3)[nH]n2)cc(OC)c1 | – | 52 | – | > 128 | > 128 | Active | Insoluble
